Holding throughout (type): functional
The subject of one assay is KM12. The assay is described as follows: Cytotoxicity against human KM12 cells after 48 hrs by sulforhodamine B assay. As to conditions: KM12, 48 h, read-out: LC50 (the source's name). The method in brief:
(§1)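 NCI 60 human tumour cell line panel run to the NCI protocol. GI50, TGI and LC50 come from log concentration vs % growth inhibition curves for each cell line. Lines insensitive at the top concentration are reported with ">".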
Background: The SRB assay estimates cell density from bound dye.

For the next assay, the system named is MDA-MB-435. As to the kind of experiment: Cytotoxicity against human MDA-MB-435 cells after 48 hrs by sulforhodamine B assay. As to conditions: MDA-MB-435, 48 h, read-out: LC50 (the source's name). Summed up: as §1
The next assay relates to SK-OV-3. As to the kind of experiment: Cytotoxicity against human SKOV3 cells after 48 hrs by sulforhodamine B assay. As to conditions: SK-OV-3, 48 h, read-out: LC50 (the source's name). Summed up:
as §1

A further assay concerns UO-31. As to the kind of experiment: Growth inhibition of human UO31 cells after 48 hrs by sulforhodamine B assay. As to conditions: UO-31, 48 h. The method in brief: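 NCI 60-cell panel five-dose assay. GI50, TGI and LC50 are derived from log concentration versus % growth inhibition curves. Cell lines insensitive at the top concentration are given a ">" prefix.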
Assay [1] relates to MDA-MB-468. As to the kind of experiment: Growth inhibition of human MDA-MB-468 cells after 48 hrs by sulforhodamine B assay. As to conditions: MDA-MB-468, 48 h. Summed up:
(§2)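 GI50, TGI and LC50 were derived from log concentration versus % growth inhibition curves for each cell line. GI50 is the concentration giving a 50% decrease in net cell growth. Insensitive lines are reported as greater than the highest concentration.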

For the next assay, the system named is CCRF-CEM. As to the kind of experiment: Cytotoxicity against human CCRF-CEM cells after 48 hrs by sulforhodamine B assay. As to conditions: read-out: LC50 (the source's name). Summed up: as §1
The test system of another assay is K562. The assay is described as follows: Cytotoxicity against human K562 cells after 48 hrs by sulforhodamine B assay. As to conditions: K562, 48 h, read-out: LC50 (the source's name). Summed up: as §1
The test system of the next assay is Burkholderia gladioli. The assay is described as follows: Antibacterial activity against Pseudomonas antimicrobica assessed as zone of inhibition at 5 uL and 32 degC after 36 hrs by disk diffusion method. Summed up: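 Disc diffusion on AC agar, each strain spread evenly over the medium; test compounds given as 1% (w/v) DMSO solutions. Plates covered and incubated 36 h at 32 °C, then the diameter of the zone of inhibited growth measured in mm. Tetracycline served as antibacterial reference.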
A general note: A growth-free zone around the sample is the usual read-out of agar diffusion tests.

For the next assay, the system named is A549. The assay is described as follows: Growth inhibition of human A549 cells after 48 hrs by sulforhodamine B assay. As to conditions: A549, 48 h. Summed up:
(§3)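 From log concentration versus % growth curves, GI50 (50% decrease in net growth), TGI (total growth inhibition) and LC50 (net 50% loss of initial cells) are derived for each line.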

For the next assay, the system named is LOX IMVI. The assay is described as follows: Growth inhibition of human LOXIMVI cells after 48 hrs by sulforhodamine B assay. The method in brief: as §3
For the next assay, the system named is OVCAR-4. The assay is described as follows: Growth inhibition of human OVCAR4 cells after 48 hrs by sulforhodamine B assay. As to conditions: OVCAR-4, 48 h. Summed up:
as §2

The subject of another assay is U-251. The assay is described as follows: Cytotoxicity against human U251 cells after 48 hrs by sulforhodamine B assay. As to conditions: U-251, 48 h, read-out: LC50 (the source's name).
A further assay deals with SK-MEL-5. As to the kind of experiment: Cytotoxicity against human SK-MEL-5 cells after 48 hrs by sulforhodamine B assay. As to conditions: SK-MEL-5, 48 h, read-out: LC50 (the source's name). The method in brief: as §1
The next assay relates to 786-0. The assay is described as follows: Cytotoxicity against human 786-0 cells after 48 hrs by sulforhodamine B assay. As to conditions: 786-0, 48 h, read-out: LC50 (the source's name). The method in brief: as §1
A further assay concerns A498. The assay is described as follows: Cytotoxicity against human A498 cells after 48 hrs by sulforhodamine B assay. As to conditions: A498, 48 h, read-out: LC50 (the source's name). The method in brief:
as §1

The subject of a further assay is ACHN. As to the kind of experiment: Cytotoxicity against human ACHN cells after 48 hrs by sulforhodamine B assay. As to conditions: read-out: LC50 (the source's name). The method in brief:
as §1

For the next assay, the system named is CAKI-1. The assay is described as follows: Cytotoxicity against human Caki1 cells after 48 hrs by sulforhodamine B assay. As to conditions: CAKI-1, 48 h, read-out: LC50 (the source's name). The method in brief: as §1
The subject of another assay is RXF 393. As to the kind of experiment: Cytotoxicity against human RXF393 cells after 48 hrs by sulforhodamine B assay. As to conditions: RXF 393, 48 h, read-out: LC50 (the source's name). Summed up: as §1
For another assay, the system named is MCF7. As to the kind of experiment: Cytotoxicity against human MCF7 cells after 48 hrs by sulforhodamine B assay. As to conditions: MCF7, 48 h, read-out: LC50 (the source's name). Summed up: as §1
In assay [2] the test system is MDA-MB-468. As to the kind of experiment: Cytotoxicity against human MDA-MB-468 cells after 48 hrs by sulforhodamine B assay. As to conditions: MDA-MB-468, 48 h, read-out: LC50 (the source's name). Summed up: as §1
The next assay concerns HOP-92. As to the kind of experiment: Cytotoxicity against human HOP92 cells after 48 hrs by sulforhodamine B assay. As to conditions: HOP-92, 48 h, read-out: LC50 (the source's name). The method in brief:
as §1

The source made the active and inactive calls. The rule behind the calls is not given here.

Turning to `CC(C)CCC[C@@H](C)[C@H]1CC[C@H]2C3=CC[C@@H]4C(=O)C=CC(=O)[C@@H]4[C@@H]3CC[C@]12C`, the CC50 in the assay on KM12, in the assay on MDA-MB-435, in the assay with SK-OV-3, with CCRF-CEM and in the assay on K562 was > 100 µM in each case. Besides, the GI50 amounted to 72 nM in the assay on UO-31; 215 nM in the assay on MDA-MB-468 [1]; 58 nM in the assay with A549; 227 nM with LOX IMVI; 159 nM in the assay on OVCAR-4. Besides, the total growth inhibition concentration (TGI) is 359 nM with UO-31; 462 nM in the assay with MDA-MB-468 [1]; 780 nM with A549; 1170 nM in the assay with LOX IMVI; 498 nM with OVCAR-4. The “diameter of the inhibition zone (DIZ)” value in the assay with Burkholderia gladioli is “inactive”.

Regarding `CC(C)CCC[C@@H](C)[C@H]1CC[C@H]2C3=CCn4c(=O)ccc(=O)n4[C@@H]3CC[C@]12C`, the CC50 is 4.44 µM in the assay on KM12; 4.18 µM in the assay on U-251; 7.68 µM with MDA-MB-435; 4.52 µM in the assay with SK-MEL-5; 5.47 µM with SK-OV-3; 4.43 µM in the assay on 786-0. In addition, the CC50 in the assay on A498 came out at 4.87 µM; in the assay on ACHN it was 5.19 µM; in the assay on CAKI-1 it was 3.47 µM; in the assay with RXF 393, 5.43 µM; in the assay with MCF7, 4.26 µM; in the assay with MDA-MB-468 [2], 9.42 µM. Moreover, the CC50 in the assay with CCRF-CEM is > 100 µM; in the assay with K562 it was > 100 µM; in the assay with HOP-92 it was 3.76 µM. Moreover, the concentration for 50% growth inhibition (GI50) in the assay on UO-31 was found to be 237 nM; in the assay with MDA-MB-468 [1] it was 628 nM; with A549, 325 nM; with LOX IMVI it was 288 nM; in the assay with OVCAR-4, 686 nM. In addition, the total growth inhibition concentration (TGI) amounted to 1150 nM in the assay with UO-31; 2560 nM with MDA-MB-468 [1]; 1240 nM with A549; 1050 nM in the assay on LOX IMVI; 2110 nM in the assay with OVCAR-4.

By GI50 is commonly meant the concentration giving 50% growth inhibition. A higher GI50 goes with lower sensitivity of the cells. Broadly, the TGI is the concentration at which net growth stops.

These data come from ChEMBL document CHEMBL1806372, “Cytotoxic ring A-modified steroid analogues derived from Grundmann's ketone” (Eur J Med Chem, 2011).
